We go through two compounds from ChEMBL document CHEMBL1811752, “Synthesis and pharmacological characterization of bicyclic triple reuptake inhibitor 3-aryl octahydrocyclopenta[c]pyrrole analogues” (J Med Chem, 2011).

In data set [1] the test system is Brain. Nature of the data set: Drug level in mouse brain at 30 mg/kg, po. Type of data set: ADME, organism-based. Further details: dose 30 mg/kg, route oral. As to conditions: in vivo. In a few lines: (§1)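 Male mice dosed orally at 3, 10 or 30 mg/kg in 5% transcutol/saline, 60 min before the tail suspension test. Terminal whole brain (ng/g) and plasma (ng/mL) samples taken from the test animals. Brain/plasma ratio derived from these levels.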

For data set [2], the target named is Sodium-dependent noradrenaline transporter (Homo sapiens, UniProt P23975). Nature of the data set: Inhibition of norepinephrine reuptake at NET expressed in MDCK cells. Type of data set: cell-based.
Chain of Sodium-dependent noradrenaline transporter (P23975 whole entry): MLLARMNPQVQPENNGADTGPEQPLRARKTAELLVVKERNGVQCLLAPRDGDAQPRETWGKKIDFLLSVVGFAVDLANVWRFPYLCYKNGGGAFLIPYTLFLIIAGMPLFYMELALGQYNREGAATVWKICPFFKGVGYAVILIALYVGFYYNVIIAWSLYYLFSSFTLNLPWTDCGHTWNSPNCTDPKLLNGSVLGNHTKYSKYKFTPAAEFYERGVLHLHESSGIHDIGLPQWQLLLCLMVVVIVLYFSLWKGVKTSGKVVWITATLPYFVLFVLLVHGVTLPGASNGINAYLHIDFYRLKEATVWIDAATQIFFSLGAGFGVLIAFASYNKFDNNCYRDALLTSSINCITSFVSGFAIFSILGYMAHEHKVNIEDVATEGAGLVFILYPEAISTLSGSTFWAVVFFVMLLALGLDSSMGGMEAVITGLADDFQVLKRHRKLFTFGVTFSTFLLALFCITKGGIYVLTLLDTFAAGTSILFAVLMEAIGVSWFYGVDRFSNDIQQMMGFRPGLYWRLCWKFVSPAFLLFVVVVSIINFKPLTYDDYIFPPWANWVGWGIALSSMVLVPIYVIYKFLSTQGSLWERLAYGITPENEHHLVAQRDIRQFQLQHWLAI
Data set [3] concerns Mus musculus. The data set is described as follows: Antidepressant activity in mouse assessed as reduction of immobility time at 10 mg/kg, po after 60 mins by tail suspension test relative to control. Type of data set: functional. Further details: scale not given: the % may be the effect or the level left. Summed up: (§2)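 Mouse tail suspension test, male mice (10–12 per group, blind). Single oral dose in 5% transcutol in saline, 60 min pretreatment. Immobility recorded automatically for 5 min. Compared with vehicle group. Desipramine 100 mg/kg PO used as reference. One-way ANOVA with Dunnett's post test, p < 0.05.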

The target of a further data set is T1, CYP1A (Homo sapiens, UniProt P04798+P05177).
T1 sequence (P04798 whole entry): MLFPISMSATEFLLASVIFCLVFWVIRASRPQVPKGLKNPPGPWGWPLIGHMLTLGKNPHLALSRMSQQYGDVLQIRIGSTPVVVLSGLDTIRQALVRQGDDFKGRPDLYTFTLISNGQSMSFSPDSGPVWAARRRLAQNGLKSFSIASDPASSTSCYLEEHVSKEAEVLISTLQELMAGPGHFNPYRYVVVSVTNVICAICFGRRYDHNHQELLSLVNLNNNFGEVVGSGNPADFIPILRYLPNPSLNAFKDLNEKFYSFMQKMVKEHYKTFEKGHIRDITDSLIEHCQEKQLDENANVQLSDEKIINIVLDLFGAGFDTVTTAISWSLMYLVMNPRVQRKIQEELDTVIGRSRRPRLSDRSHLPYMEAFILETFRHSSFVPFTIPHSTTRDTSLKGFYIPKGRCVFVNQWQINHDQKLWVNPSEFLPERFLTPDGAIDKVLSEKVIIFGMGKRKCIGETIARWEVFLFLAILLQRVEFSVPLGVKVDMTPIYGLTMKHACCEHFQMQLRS
T1 sequence (P05177 whole entry): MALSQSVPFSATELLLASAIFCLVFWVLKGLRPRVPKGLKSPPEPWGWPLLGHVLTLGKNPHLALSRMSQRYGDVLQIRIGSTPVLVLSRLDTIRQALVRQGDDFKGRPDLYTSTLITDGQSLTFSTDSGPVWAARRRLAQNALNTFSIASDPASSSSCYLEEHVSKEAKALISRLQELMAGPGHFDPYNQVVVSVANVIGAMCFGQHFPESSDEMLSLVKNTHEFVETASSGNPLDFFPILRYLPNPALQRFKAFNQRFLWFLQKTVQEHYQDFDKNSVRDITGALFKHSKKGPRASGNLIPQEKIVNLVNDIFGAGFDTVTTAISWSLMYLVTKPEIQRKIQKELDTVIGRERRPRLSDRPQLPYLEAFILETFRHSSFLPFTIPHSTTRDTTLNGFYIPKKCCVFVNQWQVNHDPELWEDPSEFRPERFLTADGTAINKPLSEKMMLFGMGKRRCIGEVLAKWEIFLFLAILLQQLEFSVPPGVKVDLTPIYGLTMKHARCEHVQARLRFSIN
Nature of the data set: Inhibition of CYP1A in human liver microsomes by LC-MS/MS analysis. The data set is classed as ADME, Microsome. In a few lines: (§3)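 Human liver microsomes incubated with isoform-specific substrates and compound, typically 0.1–25 μM. Metabolite formation read by LC-MS/MS, […]. IC50 calculated from the decrease in metabolite formation relative to vehicle control.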
(Liver microsomes are vesicles of endoplasmic reticulum, rich in cytochrome P450 enzymes.)

For another data set, the target named is Cytochrome P450 2D6 (Homo sapiens, UniProt P10635). Nature of the data set: Inhibition of CYP2D6 in human liver microsomes by LC-MS/MS analysis. Type of data set: ADME, Microsome. Summed up:
as §3

Data set [4] has as its system Plasma. The data set is described as follows: Plasma concentration in mouse at 3 mg/kg, po. Further details: dose 3 mg/kg, route oral. As to conditions: in vivo. Type of data set: ADME, organism-based. Summed up:
as §1

For data set [5], the system named is Brain. Nature of the data set: Drug level in mouse brain at 3 mg/kg, po. Type of data set: ADME, organism-based. Further details: dose 3 mg/kg, route oral. As to conditions: in vivo. In a few lines:
as §1

Data set [6] can be described thus: Half life in human liver microsomes at 3 uM by LC-MS/MS analysis. The data set is classed as ADME, Microsome. Summed up: (§4)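 Human or mouse liver microsomes (0.5 mg/mL) incubated with 3 μM compound at 37 °C. Reaction started with NADPH and stopped with methanol containing internal standard. Loss of compound followed over 45 min by LC-MS/MS. Peak area ratio to internal standard plotted against time and the slope of the line taken.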

Data set [7] concerns Plasma. Nature of the data set: Plasma concentration in mouse at 10 mg/kg, po. The data set is classed as ADME, organism-based. Further details: dose 10 mg/kg, route oral. The conditions noted are these: in vivo. In a few lines: as §1
Data set [8] deals with Mus musculus. The data set is described as follows: Antidepressant activity in mouse assessed as reduction of immobility time at 30 mg/kg, po after 60 mins by tail suspension test relative to control. Type of data set: functional. Further details: scale not given: the % may be the effect or the level left. In a few lines:
as §2

The subject of data set [9] is Plasma. The data set is described as follows: Plasma concentration in mouse assessed as (3aS,6aR)-3a-(3,4-dichlorophenyl)octahydrocyclopenta[c]pyrrole level at 30 mg/kg, po. Type of data set: ADME, organism-based. Further details: dose 30 mg/kg, route oral. As to conditions: in vivo. In a few lines:
as §1

The nature of data set [10]: Half life in mouse liver microsomes at 3 uM by LC-MS/MS analysis. The data set is classed as ADME, Microsome. In a few lines: as §4
The test system of data set [11] is Brain. Nature of the data set: Drug level in mouse brain assessed as (3aS,6aR)-3a-(3,4-dichlorophenyl)octahydrocyclopenta[c]pyrrole level at 10 mg/kg, po. The data set is classed as ADME, organism-based. Further details: dose 10 mg/kg, route oral. As to conditions: in vivo. Summed up:
as §1

Data set [12] deals with Sodium-dependent serotonin transporter (Homo sapiens, UniProt P31645). Nature of the data set: Inhibition of serotonin reuptake at SERT expressed in HEK293 cells. Type of data set: cell-based.
Chain of Sodium-dependent serotonin transporter (P31645 whole entry): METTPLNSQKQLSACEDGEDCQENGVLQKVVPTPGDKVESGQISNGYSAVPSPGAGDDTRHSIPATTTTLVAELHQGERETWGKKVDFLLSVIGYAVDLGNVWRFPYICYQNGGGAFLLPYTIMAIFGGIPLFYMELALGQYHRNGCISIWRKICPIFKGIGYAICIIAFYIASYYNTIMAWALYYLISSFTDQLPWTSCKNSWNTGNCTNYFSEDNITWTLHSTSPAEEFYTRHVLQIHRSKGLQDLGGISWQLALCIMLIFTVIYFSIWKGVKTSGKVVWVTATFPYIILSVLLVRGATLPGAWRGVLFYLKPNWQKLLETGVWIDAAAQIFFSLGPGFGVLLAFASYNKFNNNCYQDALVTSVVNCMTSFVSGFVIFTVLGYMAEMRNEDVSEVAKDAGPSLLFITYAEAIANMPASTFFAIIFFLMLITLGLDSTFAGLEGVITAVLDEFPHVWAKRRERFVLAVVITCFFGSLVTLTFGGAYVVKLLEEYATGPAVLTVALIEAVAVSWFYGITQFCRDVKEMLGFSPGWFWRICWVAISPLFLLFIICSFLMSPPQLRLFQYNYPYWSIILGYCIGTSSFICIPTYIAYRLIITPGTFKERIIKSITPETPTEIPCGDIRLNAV
Data set [13] concerns Brain. Nature of the data set: Drug level in mouse brain at 10 mg/kg, po. The data set is classed as ADME, organism-based. On the set-up: dose 10 mg/kg, route oral. As to conditions: in vivo. In a few lines:
as §1

Data set [14] has as its system Plasma. The data set is described as follows: Plasma concentration in mouse assessed as (3aS,6aR)-3a-(3,4-dichlorophenyl)octahydrocyclopenta[c]pyrrole level at 10 mg/kg, po. Type of data set: ADME, organism-based. Further details: dose 10 mg/kg, route oral. As to conditions: in vivo. In a few lines:
as §1

Data set [15] deals with Mus musculus. Nature of the data set: Antidepressant activity in po dosed mouse assessed as reduction of immobility time after 60 mins by tail suspension test. The data set is classed as functional, organism-based. Summed up:
as §2

The subject of data set [16] is Mus musculus. Nature of the data set: Antidepressant activity in mouse assessed as reduction of immobility time at 100 mg/kg, po after 60 mins by tail suspension test relative to control. The data set is classed as functional. Further details: scale not given: the % may be the effect or the level left. In a few lines:
as §2

The next data set concerns the target Cytochrome P450 2C9 (Homo sapiens, UniProt P11712). The data set is described as follows: Inhibition of CYP2C9 in human liver microsomes by LC-MS/MS analysis. The data set is classed as ADME, Microsome. In a few lines:
as §3

Data set [17] has as its system Brain. The data set is described as follows: Drug level in mouse brain assessed as (3aS,6aR)-3a-(3,4-dichlorophenyl)octahydrocyclopenta[c]pyrrole level at 30 mg/kg, po. Type of data set: ADME, organism-based. Further details: dose 30 mg/kg, route oral. The conditions noted are these: in vivo. In a few lines:
as §1

The subject of data set [18] is Brain. The data set is described as follows: Drug level in mouse brain assessed as (3aS,6aR)-3a-(3,4-dichlorophenyl)octahydrocyclopenta[c]pyrrole level at 3 mg/kg, po. The conditions noted are these: in vivo. Further details: dose 3 mg/kg, route oral. Type of data set: ADME, organism-based. Summed up:
as §1

The next data set concerns the target Cytochrome P450 3A4 (Homo sapiens, UniProt P08684). Nature of the data set: Inhibition of CYP3A4 in human liver microsomes by LC-MS/MS analysis. The data set is classed as ADME, Microsome. Summed up:
as §3

For data set [19], the system named is Plasma. Nature of the data set: Plasma concentration in mouse assessed as (3aS,6aR)-3a-(3,4-dichlorophenyl)octahydrocyclopenta[c]pyrrole level at 3 mg/kg, po. The data set is classed as ADME, organism-based. Further details: dose 3 mg/kg, route oral. As to conditions: in vivo. In a few lines: as §1
The test system of data set [20] is Plasma. Nature of the data set: Plasma concentration in mouse at 30 mg/kg, po. The data set is classed as ADME, organism-based. On the set-up: dose 30 mg/kg, route oral. As to conditions: in vivo. In a few lines: as §1
For another data set, the target named is Cytochrome P450 2C19 (Homo sapiens, UniProt P33261). Nature of the data set: Inhibition of CYP2C19 in human liver microsomes by LC-MS/MS analysis. The data set is classed as ADME, Microsome. Summed up: as §3
Chain of Cytochrome P450 2C19 (P33261 whole entry): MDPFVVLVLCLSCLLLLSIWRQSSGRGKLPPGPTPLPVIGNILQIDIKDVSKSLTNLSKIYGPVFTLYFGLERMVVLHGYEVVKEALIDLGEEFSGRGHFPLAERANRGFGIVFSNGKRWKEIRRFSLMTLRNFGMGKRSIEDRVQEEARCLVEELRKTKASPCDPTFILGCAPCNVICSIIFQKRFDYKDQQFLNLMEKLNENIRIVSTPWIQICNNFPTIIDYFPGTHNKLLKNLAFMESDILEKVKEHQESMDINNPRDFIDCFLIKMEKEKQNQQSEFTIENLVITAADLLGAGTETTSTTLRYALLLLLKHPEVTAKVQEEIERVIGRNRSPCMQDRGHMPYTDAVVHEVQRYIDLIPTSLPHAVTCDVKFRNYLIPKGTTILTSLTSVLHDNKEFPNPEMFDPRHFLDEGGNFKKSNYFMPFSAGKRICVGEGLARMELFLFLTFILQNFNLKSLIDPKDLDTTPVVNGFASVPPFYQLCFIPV
The nature of data set [21]: Ratio of drug level in brain to plasma in po dosed mouse. Type of data set: ADME, organism-based. The conditions noted are these: brain and plasma, read-out: BPR. In a few lines:
as §1

The target of data set [22] is Sodium-dependent dopamine transporter (Homo sapiens, UniProt Q01959). The data set is described as follows: Inhibition of dopamine reuptake at DAT expressed in CHO-K1 cells. The data set is classed as cell-based.
Chain of Sodium-dependent dopamine transporter (Q01959 whole entry): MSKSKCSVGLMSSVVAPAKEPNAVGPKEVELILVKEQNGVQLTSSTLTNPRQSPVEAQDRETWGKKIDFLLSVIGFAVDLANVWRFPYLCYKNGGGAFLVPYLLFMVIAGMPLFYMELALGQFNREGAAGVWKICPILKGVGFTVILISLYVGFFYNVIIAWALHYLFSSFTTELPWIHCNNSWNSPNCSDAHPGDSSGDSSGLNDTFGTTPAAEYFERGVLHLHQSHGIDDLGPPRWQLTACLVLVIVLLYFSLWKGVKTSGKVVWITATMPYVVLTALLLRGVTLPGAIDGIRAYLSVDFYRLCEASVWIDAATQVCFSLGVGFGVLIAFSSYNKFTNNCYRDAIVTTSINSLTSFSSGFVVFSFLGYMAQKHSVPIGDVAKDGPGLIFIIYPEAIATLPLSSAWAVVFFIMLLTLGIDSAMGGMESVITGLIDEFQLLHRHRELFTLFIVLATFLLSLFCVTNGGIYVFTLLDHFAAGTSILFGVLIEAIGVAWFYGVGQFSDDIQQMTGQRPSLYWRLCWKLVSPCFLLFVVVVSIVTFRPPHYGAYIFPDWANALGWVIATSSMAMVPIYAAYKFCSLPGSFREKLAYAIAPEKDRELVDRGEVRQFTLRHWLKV
The nature of data set [23]: Plasma protein binding in mouse. Type of data set: ADME, cell-free. As to conditions: read-out: PPB (converted). In a few lines:
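Protein binding measured with mouse plasma protein.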

The test system of data set [24] is Mus musculus. The data set is described as follows: Toxicity in mouse assessed as increase of spontaneous locomotor activity at 10 to 30 mg/kg, po measured for 5 mins. Type of data set: organism-based. Further details: dose 10-30 mg/kg, route oral. The conditions noted are these: in vivo.
Data set [25] in a line: Ratio of drug level in brain to plasma in mouse at 30 mg/kg, po. Type of data set: ADME, organism-based. Further details: dose 30 mg/kg, route oral. As to conditions: brain and plasma, read-out: BPR. Summed up:
as §1

Chain of Cytochrome P450 3A4 (P08684 whole entry): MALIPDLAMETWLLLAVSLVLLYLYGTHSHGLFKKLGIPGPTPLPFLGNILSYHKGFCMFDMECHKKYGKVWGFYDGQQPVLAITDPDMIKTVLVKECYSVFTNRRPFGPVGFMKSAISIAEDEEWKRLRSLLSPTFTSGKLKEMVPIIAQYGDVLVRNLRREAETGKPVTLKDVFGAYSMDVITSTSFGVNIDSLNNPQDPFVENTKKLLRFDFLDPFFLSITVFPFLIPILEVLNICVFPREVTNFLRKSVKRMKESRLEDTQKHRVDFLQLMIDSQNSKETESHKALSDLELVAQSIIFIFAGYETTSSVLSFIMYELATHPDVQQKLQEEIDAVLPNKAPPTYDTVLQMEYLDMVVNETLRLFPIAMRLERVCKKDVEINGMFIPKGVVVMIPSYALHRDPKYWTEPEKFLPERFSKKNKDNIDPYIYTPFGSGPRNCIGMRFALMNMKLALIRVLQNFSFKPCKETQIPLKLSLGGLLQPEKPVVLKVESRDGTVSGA
Chain of Cytochrome P450 2D6 (P10635 whole entry): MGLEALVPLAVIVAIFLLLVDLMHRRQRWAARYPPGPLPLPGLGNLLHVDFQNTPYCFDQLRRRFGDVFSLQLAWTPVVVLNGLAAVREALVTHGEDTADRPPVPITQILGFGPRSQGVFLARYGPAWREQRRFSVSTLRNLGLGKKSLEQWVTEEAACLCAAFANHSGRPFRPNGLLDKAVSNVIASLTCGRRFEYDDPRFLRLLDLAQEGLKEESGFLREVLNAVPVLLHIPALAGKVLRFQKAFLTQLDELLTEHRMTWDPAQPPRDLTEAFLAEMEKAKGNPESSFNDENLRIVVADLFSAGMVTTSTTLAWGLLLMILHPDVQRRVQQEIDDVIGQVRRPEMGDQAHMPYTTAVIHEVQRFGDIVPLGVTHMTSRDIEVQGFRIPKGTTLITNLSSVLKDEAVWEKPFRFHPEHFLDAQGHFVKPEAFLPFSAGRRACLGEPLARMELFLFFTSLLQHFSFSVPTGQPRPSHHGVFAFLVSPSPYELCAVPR
Chain of Cytochrome P450 2C9 (P11712 whole entry): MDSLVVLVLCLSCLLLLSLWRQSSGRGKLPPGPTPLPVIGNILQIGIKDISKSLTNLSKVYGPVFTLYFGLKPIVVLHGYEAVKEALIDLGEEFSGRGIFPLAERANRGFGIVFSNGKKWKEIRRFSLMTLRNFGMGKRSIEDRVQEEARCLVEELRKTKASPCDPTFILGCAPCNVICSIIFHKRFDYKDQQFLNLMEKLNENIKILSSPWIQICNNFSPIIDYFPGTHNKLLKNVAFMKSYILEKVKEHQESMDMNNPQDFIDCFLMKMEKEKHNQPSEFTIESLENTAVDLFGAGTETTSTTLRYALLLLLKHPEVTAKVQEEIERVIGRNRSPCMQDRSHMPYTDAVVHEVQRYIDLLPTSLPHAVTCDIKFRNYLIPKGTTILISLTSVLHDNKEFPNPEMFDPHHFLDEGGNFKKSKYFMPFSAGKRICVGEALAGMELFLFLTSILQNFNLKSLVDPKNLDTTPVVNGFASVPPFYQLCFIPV

A word on the IC50: it is the concentration that gives 50% inhibition. As a reminder, the half-life is the time in which the quantity being followed falls by half. Turning to `CN1C[C@H]2CCC[C@@]2(c2ccc(Cl)c(Cl)c2)C1`, the Drug uptake came out at 507 ng/g with Brain [1]; 34 ng/g in the data set with Brain [5]; 4762 ng/g in the data set on Brain [11]; 113 ng/g in the data set with Brain [13]; 11433 ng/g in the data set with Brain [17]; 1531 ng/g with Brain [18]. Moreover, the IC50 in [2] was 0.0224 µM; on CYP1A, over 25 µM; on Cytochrome P450 2D6 it was 5.21 µM; in data set [12], 0.00363 µM; against Cytochrome P450 2C9, over 25 µM; at Cytochrome P450 3A4, over 25 µM. Further, the 50% inhibitory concentration (IC50) was 7.22 µM against Cytochrome P450 2C19 and 0.148 µM in data set [22]. The Activity with Mus musculus [3] was 25%; in the data set on Mus musculus [8] it was 31%; with Mus musculus [15] it was “Dose-dependent effect”; in the data set on Mus musculus [16], 26%. Besides, the Cp in the data set with Plasma [4] is 2 ng/mL; with Plasma [7], 7 ng/mL; with Plasma [9], 537 ng/mL; in the data set on Plasma [14] it was 211 ng/mL; in the data set on Plasma [19], 69 ng/mL; in the data set with Plasma [20], 30 ng/mL. Further, the values for the half-life at 3 µM in [6] and in data set [10] were 37 min and 27 min, respectively. The Kp in data set [21] came to 2.
With `Cl.Clc1ccc([C@@]23CCC[C@@H]2CNC3)cc1Cl`, the Drug uptake is listed as 14050 ng/g in the data set on Brain [1], 1747 ng/g with Brain [5] and 5950 ng/g in the data set on Brain [13]. In addition, the fraction unbound in data set [23] is 0.04. For the same compound, the Activity in the data set on Mus musculus [3] is given as 29%; with Mus musculus [24], “Non-toxic”; in the data set with Mus musculus [8] it was 42%; in the data set on Mus musculus [16], 25%. The Cp is 69 ng/mL in the data set with Plasma [4], 214 ng/mL with Plasma [7] and 569 ng/mL in the data set with Plasma [20]. The Kp in data set [25] was found to be 30.
